An excerpt weighted towards active compounds, which were near 4.8% of everything screened.
Mdm2-MdmX inh – human Mdm2/MdmX binding inhibition | AID 485346 | O15151+Q00987 | hit rate 3% among 330,000 | inhibition, % at 8 µM | SaOS-2 split-luciferase Mdm2/MdmX complementation, luminescence;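 active = inhibition of at least 50% at 8 µM in the primary screen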
Target sequence (O15151 whole entry, looked up): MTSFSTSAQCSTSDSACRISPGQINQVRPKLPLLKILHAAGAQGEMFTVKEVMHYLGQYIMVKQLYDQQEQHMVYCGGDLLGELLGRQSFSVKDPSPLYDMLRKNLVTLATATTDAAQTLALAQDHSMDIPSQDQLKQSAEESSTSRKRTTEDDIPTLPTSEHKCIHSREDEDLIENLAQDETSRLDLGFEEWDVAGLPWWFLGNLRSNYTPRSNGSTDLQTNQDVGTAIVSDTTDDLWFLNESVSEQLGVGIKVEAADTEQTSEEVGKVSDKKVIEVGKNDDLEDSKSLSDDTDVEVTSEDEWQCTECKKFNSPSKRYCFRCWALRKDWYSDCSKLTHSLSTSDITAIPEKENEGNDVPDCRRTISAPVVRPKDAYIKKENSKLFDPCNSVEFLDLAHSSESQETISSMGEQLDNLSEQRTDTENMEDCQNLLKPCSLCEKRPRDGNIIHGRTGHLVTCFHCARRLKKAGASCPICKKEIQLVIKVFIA
Target sequence (Q00987 whole entry, looked up): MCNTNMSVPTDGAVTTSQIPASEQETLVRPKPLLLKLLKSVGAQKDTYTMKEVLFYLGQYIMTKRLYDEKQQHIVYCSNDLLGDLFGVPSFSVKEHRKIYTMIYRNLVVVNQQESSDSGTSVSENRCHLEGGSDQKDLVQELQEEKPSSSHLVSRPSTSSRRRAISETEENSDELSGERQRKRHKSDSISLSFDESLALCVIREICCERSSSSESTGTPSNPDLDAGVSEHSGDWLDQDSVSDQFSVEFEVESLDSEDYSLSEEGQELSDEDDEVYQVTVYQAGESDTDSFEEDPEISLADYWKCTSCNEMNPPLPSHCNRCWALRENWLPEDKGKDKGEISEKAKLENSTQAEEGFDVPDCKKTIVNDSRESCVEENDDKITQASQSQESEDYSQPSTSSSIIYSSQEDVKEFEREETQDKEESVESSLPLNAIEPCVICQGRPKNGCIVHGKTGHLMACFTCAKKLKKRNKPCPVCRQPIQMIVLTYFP
UPR XBP1 act – activators of adaptive arm of unfolded protein response (XBP1) | CHO-XBP1 luciferase reporter, IRE1-XBP1 UPR activation, luminescence; percent of tunicamycin response, DMSO as zero | activation, % at 20 µM | hit rate 0.33% among 330,000 | AID 463104;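 active = versus positive control, 20 µM dose yields 30% or more activation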
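Material: IRE1-XBP1 luciferase reporter CHO line / Quantity: one thousand reporter cells per well / Buffer or medium: F12 with 10% serum / Compound: 20 µM single concentration, DMSO 1% / Times: 6 h treatment, 37 °C / Detection: Steady-Glo luciferase glow luminescence, 10 min after reagent addition / Benchmarks: tunicamycin high, DMSO low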
CSC inhib – cancer stem cell inhibition; cancer stem cell-like cells viability, luminescence; inhibition, % at 7.5 µM; hit rate 1.1% among 300,000; AID 2717; in the data active = inhibition above about 75%; tested in HMLE shEcad cells
SKKanGAS inh – SKKanGAS growth inhibition; S. pyogenes SKKanGAS, kanamycin growth, BacTiter-Glo, 6 h; inhibition, % at 7.5 µM; hit rate 1.3% among 300,000;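 active = mean replicate score, as percent of positive control median, at least 50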;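 note: strain carries kanamycin resistance gene driven by streptokinase promoter and grows in 40 µg/ml kanamycin; loss of luminescence reflects streptokinase promoter inhibition or plain growth inhibition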
UPR CHOP act – apoptotic UPR (CHOP) activation | hit rate 0.34% among 330,000 | CHO-CHOP luciferase reporter, luminescence; percent of tunicamycin response over DMSO baseline | activation, % at 10 µM | AID 449763;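 active = at 10 µM dose, activation of 40% or more, normalized to positive control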
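Assay system: CHO cells with stable CHOP pathway luciferase reporter; Buffer or medium: F12 plus 10% serum; Times: 16-18 h cell attachment, then 6 h compound exposure, 37 °C; Signal: luciferase luminescence; Read-out basis: percent activation relative to tunicamycin control; Control set: tunicamycin high control, DMSO low control.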
Beta cell apopt – blocks beta cell apoptosis | hit rate 0.8% among 300,000 | INS-1E cytokine-induced death, ATP luminescence, 48 h; percent of positive-control rescue, neutral wells zero | AID 435005 | protection from apoptosis, % (concentration not given with the values);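 active = Every replicate reaches about 75%, or at least half do and their mean reaches it too, limit read from the data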;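 note: higher means more ATP so stronger rescue from cytokine killing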
Mdm2 MdmX conf – confirmation of human Mdm2/MdmX interaction inhibitors; shares compounds with Mdm2-MdmX inh; Mdm2-MdmX binding, luminescent assay; inhibition, % at 8 µM; hit rate 55% among 10,000; in the data active = inhibition above about 40%
Full FLuc ctr – inhibits full-length luciferase, flagging false Mdm2/MdmX hits. shares compounds with Mdm2-MdmX inh. hit rate 77% among 6,200. SaOS-2 full-length luciferase counterscreen, luminescence. inhibition, % at 8 µM;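 active = mean inhibition at 8 µM reaching about 37%, which flags the compound as non-specific, limit read from the data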;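 note: p53-null SaOS-2 cells with luciferase driven by a doxycycline-inducible promoter; compound on cells about two nights before reading with doxycycline added after day one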
Hits are given with their value; 0 = inactive; - = no result given.

SMILES	Mdm2-MdmX inh	UPR XBP1 act	CSC inhib	SKKanGAS inh	UPR CHOP act	Beta cell apopt	Mdm2 MdmX conf	Full FLuc ctr
Cc1ccc(-c2nn(-c3cc(N4CCNCC4)ccc3[N+](=O)[O-])c(=O)c3ccccc23)cc1	100.4	0	0	0	0	0	0	-
CCCCNC(=O)c1ccc(N2CCOCC2)c(NS(=O)(=O)c2ccc(OC)cc2)c1	0	0	0	0	0	0	-	-
O=C1NC[C@H](c2ccccc2)OC(=O)[C@H](Cc2ccc(F)cc2)CC/C=C/C[C@H]1CC(=O)N(CCO)Cc1ccccc1	78	0	0	-	0	0	68	55
Cc1ccc(C(=O)O/N=C(\N)c2ccccc2)c(Cl)c1	80.2	0	0	0	0	-	58.4	119.9
Cc1nn(C(C)C(=O)N2CCCCC2)c(=O)c2c1sc1ccccc12 (stereo not drawn)	0	0	0	0	0	0	-	-
CCn1c(Oc2ccccc2F)nc2c1c(=O)n(C)c(=O)n2C	68	0	0	0	0	0	66	0
c1ccc(/N=C2\N=C(Nc3ccccn3)c3ccccc32)nc1	71.8	0	0	60.4	0	102.7	0	-
COC(=O)c1ccc2c(c1)sc(=NC(=O)CCS(=O)(=O)c1ccccc1)n2C	51.0	0	0	0	0	-	44.5	77.2
COc1ccc(NS(=O)(=O)c2cc(NC(=O)c3cc(F)c(F)c(F)c3F)ccc2N2CCCC2)cc1	61.3	0	0	0	0	0	0	-
CCN1CCN(CCC(=O)Nc2cc(OC)cc(OC)c2)CC1	0	0	0	0	0	0	-	-
COc1ccccc1N1CCN(S(=O)(=O)c2ccc(NC(C)=O)cc2)CC1	0	0	0	0	0	0	-	-
Cn1ncc(Cl)c1C(=O)N1CCN(c2ccc(F)cc2)CC1	0	0	0	0	0	0	-	-
CCN(CC)S(=O)(=O)c1ccc(-c2nnc(SCC(=O)N3CCOCC3)o2)cc1	0	0	0	0	0	0	-	-
COc1ccc(CNC(=O)CCCCCNc2nc(=S)[nH]c3ccccc23)cc1	0	0	0	0	0	0	-	-
COc1ccc(-c2nc(-c3ccc(O)cc3O)cs2)cc1OC	-	-	-	0	-	-	-	-
CN1CCCN(c2ncnc3scc(-c4ccc(F)cc4)c23)CC1	0	0	0	0	0	0	-	-
COc1cccc(N2CCN(S(=O)(=O)c3ccc(-c4cnc(C5CC5)o4)cc3)CC2)c1	79	0	0	0	0	0	0	-
CCCCCn1c(N)c(-c2nc3ccccc3s2)c2c([N+](=O)[O-])nn(CC)c(=O)c21	92	0	0	54	0	0	0	-
Cc1ccc(CNC(=O)c2ccc(C)c(S(=O)(=O)N3CCCCC3)c2)cc1	0	0	0	-	0	0	-	-
COc1ccc(CN2C(=O)CSCC2=O)cc1OC	0	0	0	0	0	0	-	-
CN(C)c1ccc(NC(=O)CN2CCC(O)(c3ccccc3)CC2)cc1	0	0	0	0	0	0	-	-
Cc1ccc2cc(CN(CCCN(C)C)C(=S)NCc3ccccc3)c(=O)[nH]c2c1C	55.4	0	0	0	0	0	0	-
O=C(/C=C/c1cn(-c2ccccc2)nc1-c1cccnc1)c1ccco1	51.5	0	0	0	0	0	0	-
CCOC(=O)C(CC)/C(C)=N\NC(=O)c1ccccc1O (stereo not drawn)	68	0	0	0	0	0	50	77
C=CCNC(=O)c1ccccc1NC(=O)C1CC(=O)N(C(C)C)C1 (stereo not drawn)	0	0	0	0	0	0	-	-
SMILES	Mdm2-MdmX inh	UPR XBP1 act	CSC inhib	SKKanGAS inh	UPR CHOP act	Beta cell apopt	Mdm2 MdmX conf	Full FLuc ctr
CCOCCCNC(=O)c1cc(Cl)c(NC(=O)C2=C(C)OCCS2)cc1OC	0	0	0	0	0	0	-	-
CS(=O)(=O)c1nc([N+](=O)[O-])nn1CCCc1ccccc1	55.2	0	0	0	0	0	0	-
Cn1c(N)c(C(=O)COC(=O)CCc2nc3ccccc3s2)c(=O)n(C)c1=O	0	0	0	0	0	0	-	-
CC(=O)NC(c1ccc(C)cc1)c1cc(Cl)c2cccnc2c1O (stereo not drawn)	87	0	0	98	0	0	77	0
CC(=O)OCC1=C(C(=O)O)N2C(=O)C(NC(=O)COc3ccc(F)cc3)C2SC1 (stereo not drawn)	0	0	-	-	0	-	-	-
COC(=O)c1ccccc1NC1=C/C(=N\S(=O)(=O)c2ccc(C(=O)O)cc2)c2ccccc2C1=O	90	0	-	93	0	110	68	0
O=C(CSc1nc(-c2ccco2)cc(C(F)(F)F)n1)Nc1ccc2c(c1)OCO2	61.9	0	0	0	0	0	64.6	43.9
Nc1c(N(Cc2ccco2)C(=O)COc2ccccc2F)c(=O)[nH]c(=O)n1Cc1ccccc1	0	0	0	-	0	0	-	-
CC(Oc1ccc(F)cc1)C(=O)Nc1nc(-c2ccccn2)cs1 (stereo not drawn)	77	0	0	107	0	0	84	0
Oc1ccc2ccccc2c1-c1sc(Nc2ccccc2)n[n+]1-c1ccc(F)cc1	0	0	0	0	0	0	-	-
Cc1nc2c3cc(F)ccc3n(CCN3CCCCC3)c2s1	56	0	0	0	0	0	56	68
O=C(c1ccc([N+](=O)[O-])o1)N1CCN(c2nc3c(F)cc(F)cc3s2)CC1	0	0	0	0	0	0	-	-
CCC(=O)NC(c1ccc(OC)cc1)c1c(O)ccc2ccccc12 (stereo not drawn)	63	0	0	0	0	0	62	71
COc1ccc(N/C=C/C(=O)c2sc(-c3ccccc3)nc2C)cc1	59	0	0	0	0	0	0	98
COc1ccc(C(=O)N=C2SC3CS(=O)(=O)CC3N2c2ccc(N(C)C)cc2)cc1OC (stereo not drawn)	0	0	0	0	0	0	-	-
CCOC(=O)c1[nH]c2ccc(F)cc2c1NC(=O)CN1CCN(C/C=C/c2ccccc2)CC1	57	0	0	0	0	0	0	-
COc1ccccc1CNC(=O)CCNS(=O)(=O)c1ccc2c(c1)CC(C)N2C(C)=O (stereo not drawn)	0	0	0	0	0	-	-	-
Cc1ccc(C(=O)c2cnc3ccccc3c2-c2ccccc2)cc1	55.8	0	0	0	0	0	0	-
COc1ccc(S(=O)(=O)N2CCOCC2)cc1NC(=O)CCc1cc(OC)c(OC)c(OC)c1	0	0	0	-	0	0	-	-
CCN(CC)C(=O)[C@H]1C[C@H](CC(=O)NC/C=C(\C)CCC=C(C)C)C(=O)N2CCc3c([nH]c4cc(CCC(=O)N(C)C)ccc34)[C@]12C	68	0	-	-	0	-	0	-
